The source of these data is paper PMC4689628 (Organic & biomolecular chemistry, 2016).

In assay [1] the target is T1, MLL1 SET domain (Homo sapiens, UniProt Q03164). As to the kind of experiment: FL-NAH fluorescence polarization saturation binding, isolated SET domain. The settings on record: SET Only. Summed up:
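The isolated MLL1 SET domain was titrated in increasing concentrations against 50 nM fluorescein-azaadenosylhomocysteine probe. Buffer was 20 mM Tris pH 8.0, 0.01% Triton X-100, 5 mM DTT. Incubation was 30 min at ambient temperature. FP was read at ex 485/em 528 nm. Kd and ΔFPmax came from nonlinear least-squares single-site saturation fit of ΔFP. Mean ± SD, three independent experiments.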
For orientation: Polarisation of emitted light reports the rotation of a fluorescent probe.

In assay [2] the target is T2, tetrameric MLL1 complex (Homo sapiens, UniProt Q03164). The assay can be described thus: FL-NAH fluorescence polarization saturation binding, tetrameric complex.
Assay [3] addresses T1, MLL1 SET domain. As to the kind of experiment: saturation-transfer difference. The assay is classed as binding. The settings on record: Supplementary Figure 2.
The target in assay [4] is T3, trimeric MLL1 complex (MLL1, RbBP5 and WDR5) (Homo sapiens, UniProt Q03164). The assay can be described thus: FL-NAH fluorescence polarization saturation binding, trimeric complex.
Assay [5] concerns the target T4, pentameric MLL1 complex (Homo sapiens, UniProt Q03164). The assay can be described thus: FL-NAH fluorescence polarization saturation binding, pentameric complex.
Assay [6] deals with T1, MLL1 SET domain. As to the kind of experiment: differential static light scattering. The assay is classed as binding. The note with it: Supplementary Figure 3.
The target of assay [7] is T1, MLL1 SET domain. The assay can be described thus: FL-NAH displacement FP assay, isolated SET domain. The note with it: for Hill Slope: SET Only, FL-NAH displacement curve. The assay is classed as binding.
In assay [8] the target is T2, tetrameric MLL1 complex. The assay can be described thus: FL-NAH displacement FP assay, tetrameric complex. The assay is classed as binding. The settings on record: for Hill Slope: Tetrameric complex, FL-NAH displacement curve. Summed up:
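The tetrameric MLL1 complex was diluted to its own Kd (probe) concentration. It was then incubated 30 min at ambient temperature with 50 nM fluorescein-azaadenosylhomocysteine probe and increasing concentrations of test compound. Buffer was 20 mM Tris pH 8.0, 0.01% Triton X-100, 5 mM DTT. FP was read at ex 485/em 528 nm, in mP. Kdisp and Hill coefficient came from nonlinear least-squares sigmoidal fit. Mean ± SD, ≥3 independent experiments.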

Assay [9] concerns the target T3, trimeric MLL1 complex (MLL1, RbBP5 and WDR5). The assay can be described thus: FL-NAH displacement FP assay, trimeric complex. Format: binding. The settings on record: for Hill Slope: Trimeric complex, FL-NAH displacement curve.
The target of assay [10] is T4, pentameric MLL1 complex. As to the kind of experiment: FL-NAH displacement FP assay, pentameric complex. Format: binding. The note with it: for Hill Slope: Pentameric complex, FL-NAH displacement curve.
[11] abbreviates: polarization expressed in mP (methods).

T2 sequence (Q03164 3829-3945): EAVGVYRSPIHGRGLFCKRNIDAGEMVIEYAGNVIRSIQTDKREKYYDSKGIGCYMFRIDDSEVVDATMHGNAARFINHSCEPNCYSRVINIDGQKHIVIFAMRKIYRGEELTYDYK
T2 sequence (Q15291 whole entry, further chain, the tested form may be a part): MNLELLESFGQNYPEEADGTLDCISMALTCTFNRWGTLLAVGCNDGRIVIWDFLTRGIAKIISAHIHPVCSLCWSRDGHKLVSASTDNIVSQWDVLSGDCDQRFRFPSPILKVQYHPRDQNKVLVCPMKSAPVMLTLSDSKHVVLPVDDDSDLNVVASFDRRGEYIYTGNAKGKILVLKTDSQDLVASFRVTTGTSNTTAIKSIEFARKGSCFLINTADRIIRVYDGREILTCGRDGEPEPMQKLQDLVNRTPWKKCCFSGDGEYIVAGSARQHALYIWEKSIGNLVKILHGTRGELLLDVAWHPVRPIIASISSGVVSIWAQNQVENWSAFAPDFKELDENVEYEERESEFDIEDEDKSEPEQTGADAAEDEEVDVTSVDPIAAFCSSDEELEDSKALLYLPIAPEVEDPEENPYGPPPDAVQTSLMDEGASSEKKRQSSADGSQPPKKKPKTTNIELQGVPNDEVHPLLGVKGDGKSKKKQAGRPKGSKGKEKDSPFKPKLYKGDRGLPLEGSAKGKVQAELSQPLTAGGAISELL
T2 sequence (Q9UBL3 whole entry, further chain, the tested form may be a part): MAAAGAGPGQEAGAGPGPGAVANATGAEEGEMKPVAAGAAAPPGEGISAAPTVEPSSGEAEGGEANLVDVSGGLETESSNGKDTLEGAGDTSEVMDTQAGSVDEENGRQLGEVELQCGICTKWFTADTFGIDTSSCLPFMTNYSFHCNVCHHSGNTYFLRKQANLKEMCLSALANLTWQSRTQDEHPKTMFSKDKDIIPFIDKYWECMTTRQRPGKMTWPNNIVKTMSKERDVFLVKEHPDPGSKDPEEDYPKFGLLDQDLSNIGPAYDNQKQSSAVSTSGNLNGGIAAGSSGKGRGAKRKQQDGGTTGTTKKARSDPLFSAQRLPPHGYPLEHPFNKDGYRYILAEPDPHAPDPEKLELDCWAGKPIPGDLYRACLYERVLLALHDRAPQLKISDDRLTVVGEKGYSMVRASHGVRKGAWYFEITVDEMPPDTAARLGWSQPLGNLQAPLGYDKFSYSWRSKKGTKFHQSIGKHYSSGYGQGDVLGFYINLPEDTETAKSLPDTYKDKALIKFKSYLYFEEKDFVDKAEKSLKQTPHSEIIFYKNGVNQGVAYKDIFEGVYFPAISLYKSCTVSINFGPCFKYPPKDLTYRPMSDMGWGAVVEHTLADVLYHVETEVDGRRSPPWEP
T1 sequence (Q03164 3829-3945 limits assumed): as the sequence (Q03164 3829-3945) above

For orientation: Kd means the free concentration of one partner at which half of the binding sites on the other are occupied at equilibrium, for simple one-to-one binding. Higher therefore signals weaker binding. With `Nc1ncnc2c1ncn2[C@@H]1O[C@H](CN(CC[C@H](N)C(=O)O)Cc2cn(CCNC(=O)c3ccc4c(c3)C(=O)OC43c4ccc(O)cc4Oc4cc(O)ccc43)nn2)[C@@H](O)[C@H]1O` [FL-NAH, fluorescein linked with N-adenosylhomocysteine], the Kd at MLL1 SET domain [1] (50 nM FL-NAH, FP after 30 min) worked out at 1000 ± 100 nM; on tetrameric MLL1 complex [2] (50 nM FL-NAH, FP after 30 min) it was 1400 ± 400 nM; in [4] (50 nM FL-NAH, FP after 30 min), 7000 ± 3000 nM; at pentameric MLL1 complex [5] (50 nM FL-NAH, FP after 30 min), 200 ± 30 nM. Besides, the ΔFPmax at MLL1 SET domain [1] (setting [11]) came to 240 ± 3; on tetrameric MLL1 complex [2] (setting [11]), 300 ± 30; in [4] (setting [11]), 260 ± 40; on pentameric MLL1 complex [5] (setting [11]), 270 ± 20. Further, at MLL1 SET domain [3], the “binding to MLL1 SET domain alone by STD NMR” value was “confirmed”. For the same compound, on MLL1 SET domain [6], the “binding to MLL1 SET domain alone by differential static light scattering” value is “confirmed”.
Consider `Nc1ncnc2c1ncn2[C@@H]1O[C@H](CSCC[C@H](N)C(=O)O)[C@@H](O)[C@H]1O` [SAH], for which the “Hill Slope” value on MLL1 SET domain [7] is −0.9 ± 0.2; on tetrameric MLL1 complex [8], −1.9 ± 0.1; in [9] it was −1.5 ± 0.3; on pentameric MLL1 complex [10], −1.4 ± 0.3. Besides, the “increase in potency of FL-NAH displacement, pentameric complex relative to the isolated SET domain” value on pentameric MLL1 complex [10] (pentameric vs isolated SET domain) was 20 fold.
As a reminder, the IC50 is the concentration needed to halve the response being measured. Low readings indicate greater potency in that assay, high ones weaker potency in that assay. Consider `C[S+](CC[C@H](N)C(=O)[O-])C[C@H]1O[C@@H](n2cnc3c(N)ncnc32)[C@H](O)[C@@H]1O` (stereo partly shown) [SAM, S-adenosylmethionine], for which the IC50 at MLL1 SET domain [7] came out at 14000 ± 2000 nM; on tetrameric MLL1 complex [8], 1000 ± 100 nM; in assay [9], 7000 ± 1000 nM; at pentameric MLL1 complex [10] it was 1000 ± 200 nM. In addition, the “Hill Slope” value is reported as −1.2 ± 0.1 at MLL1 SET domain [7], −1.7 ± 0.2 on tetrameric MLL1 complex [8], −1.6 ± 0.4 in assay [9] and −1.6 ± 0.3 at pentameric MLL1 complex [10].
Consider `Nc1ncnc2c1ncn2[C@@H]1O[C@H](C[C@@H](N)CC[C@H](N)C(=O)O)[C@@H](O)[C@H]1O` [Sinefungin, sinefungin], for which the half-inhibitory concentration (IC50) on MLL1 SET domain [7] came to 9000 ± 200 nM; on tetrameric MLL1 complex [8], 2000 ± 200 nM; in assay [9], 10000 ± 2500 nM; on pentameric MLL1 complex [10], 500 ± 100 nM. Besides, the “Hill Slope” value is recorded as −0.9 ± 0.1 on MLL1 SET domain [7], −1.2 ± 0.1 on tetrameric MLL1 complex [8], −1.1 ± 0.3 in assay [9] and −1.1 ± 0.3 at pentameric MLL1 complex [10].
